Compound activity from PubChem.
Most compounds without a hit are left out; they make up all but 2.4% or so of the library.
S1P4 agonist: agonists of human S1P4 receptor; O95977; S1P4-expressing cell line, agonist reporter assay; activation, % at 4.98 µM; 220,000 tested, 0.35% active; AID 1509; in the data active = activation above about 11%;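 also: 0% = DMSO vehicle and 100% = reference agonist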
S1P4 antag: blocks the human S1P4 receptor. O95977. AID 1510. inhibition, % at 4.98 µM. 220,000 tested, 0.26% active. S1P4-expressing cells, antagonist mode, reporter read-out; in the data active = inhibition above about 29%;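 also: 0% = wells stimulated with agonist and 100% = vehicle wells without agonist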
NPY-Y1 PAM-ag: potentiators or agonists of human neuropeptide Y receptor Y1; P25929; NPY-Y1 expressing cells, potentiator/agonist activation; activation, % at 3.6 µM; 220,000 tested, 0.37% active; AID 1304; in the data active = activation above about 33%, passing the limit was not always enough;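 also: cells stimulated with NPY at EC10 then isoproterenol at EC100; 0% = low agonist plus stimulus and 100% = saturating agonist plus stimulus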
NPY Y2 blocker: NPY-Y2 (human) receptor antagonism. P49146. NPY-Y2 expressing cells, antagonist mode. inhibition, % at 2.7 µM. 140,000 tested, 0.99% active. AID 793; in the data active = inhibition above about 17%;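 also: 0% = vehicle with agonist challenge and 100% = reference antagonist with challenge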
Target sequence (P49146 whole entry, looked up): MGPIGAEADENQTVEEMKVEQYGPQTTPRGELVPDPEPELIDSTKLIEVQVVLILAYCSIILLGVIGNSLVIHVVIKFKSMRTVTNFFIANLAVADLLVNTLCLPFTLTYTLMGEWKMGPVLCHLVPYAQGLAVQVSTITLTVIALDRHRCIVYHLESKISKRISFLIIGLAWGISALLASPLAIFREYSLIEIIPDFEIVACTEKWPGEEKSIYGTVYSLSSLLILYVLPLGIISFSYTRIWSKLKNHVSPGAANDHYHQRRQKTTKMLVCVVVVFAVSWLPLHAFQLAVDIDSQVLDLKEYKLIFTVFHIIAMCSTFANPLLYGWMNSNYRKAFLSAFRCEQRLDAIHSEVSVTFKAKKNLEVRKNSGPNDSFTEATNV
NPY-Y1 antag: NPY-Y1 (human) receptor antagonism. P25929. HEK293-CNG Y1 cells, membrane potential fluorescence; NPY at EC95, then isoproterenol. inhibition, % at 3.6 µM. 200,000 tested, 1% active. AID 1040;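 active = inhibition above the campaign mean inhibition of all tested compounds plus 3 SD, cut at about 20% in these data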;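 also: 0% = DMSO wells given NPY plus isoproterenol and 100% = isoproterenol alone without NPY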
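Material: Y1- and CNG-channel-expressing HEK293 cells / Probe or stimulus: NPY 25 nM then isoproterenol 1 µM plus Ro 20-1724 25 µM / Doses: 3.6 µM single dose, DMSO 0.4% / Schedule: compound incubation 1 h at room temperature, readout 45 min post-stimulation / Signal: membrane potential fluorescence / Benchmarks: isoproterenol-only wells as full block versus NPY-plus-isoproterenol wells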
NPY2 pot ag: human NPY-Y2 potentiation or agonism, primary screen; P49146; cells expressing NPY-Y2, potentiator/agonist read-out; activation, % at 3.6 µM; 220,000 tested, 0.45% active; AID 1359; in the data active = activation above about 27%;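 also: cells stimulated with NPY near EC25 plus isoproterenol at EC100; 0% = vehicle plus submaximal agonist and 100% = vehicle plus saturating agonist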
* hit, by the source's call; nt = no result shown.

SMILES | S1P4 agonist | S1P4 antag | NPY-Y1 PAM-ag | NPY Y2 blocker | NPY-Y1 antag | NPY2 pot ag
O=C(O)C1CN(C(=O)c2cccc(Br)c2)C1 | 2 | 3 | 13 | nt | 2 | -4
CCOC(=O)c1ccc(-c2ccc(/C=C(\C#N)C(=O)NCc3cccs3)o2)cc1 | 1 | -18 | 5 | 17* | 1 | 6
CCO[C@H]1OC(C(=O)NCc2ccccc2)=C[C@@H](c2ccc(C(F)(F)F)cc2)[C@@H]1CCCO | -1 | 14 | 37* | nt | -8 | 11
S=c1[nH]nc(-c2ccccn2)n1/N=C/c1ccc(Cl)cc1 | 0 | -6 | 22 | nt | nt | 9
CC(c1ccon1)N(C)Cc1cn(C)nc1-c1cccc(Cl)c1 (configuration not stated) | 0 | 1 | -6 | nt | -6 | -12
COc1ccc(C(C)(C)C)cc1NC(=O)c1cc(S(=O)(=O)N(C)C)ccc1N1CCCC1 | -2 | -6 | 0 | 22* | 25* | 4
CC(C)N(Cc1cc2ccccc2[nH]c1=O)C(=O)c1ccco1 | 1 | -9 | -4 | nt | 6 | 17
CCOc1cc(N2CCOCC2)c(OCC)cc1NC(=O)CN1C(=O)NC(Cc2ccccc2)C1=O (configuration not stated) | 12* | -30 | -5 | 1 | 7 | -1
CCC(C)(C(=O)NC1CCCC1)N(Cc1cccs1)C(=O)c1ccc2c(c1)OCO2 (configuration not stated) | 1 | -22 | 1 | 18* | 27* | -5
COc1ccc(Cn2c(SCc3cc(C)ccc3C)nc3cc(OC)c(OC)cc3c2=N)cc1 | 1 | -1 | -34 | 55* | 47* | 13
O=C(Nn1c(-c2ccncc2)nc2ccccc2c1=O)c1ccc([N+](=O)[O-])cc1Cl | -1 | -5 | -7 | nt | -3 | 4
COCc1c(C(=O)OC/C(O)=C(\C#N)c2nc3ccccc3[nH]2)oc2ccccc12 | -1 | -17 | -10 | nt | 20* | -23
N#C/C(=C\c1ccco1)C(=O)NCc1ccccc1 | 1 | -20 | 1 | nt | 0 | -8
O=C(Nc1ccc(SC(F)F)cc1)c1ccc(F)cc1 | 2 | -32 | -6 | nt | 3 | -4
O=C(COc1ccccc1)Nc1ccc(OC(F)(F)C(F)F)c(NC(=O)COc2ccccc2)c1 | -3 | 7 | -56 | 34* | 25* | -1
CCCCCn1c(=N)n(CC(O)COc2ccccc2OC)c2ccccc21 (configuration not stated) | 0 | 12 | -76 | 35* | 25* | -28
CCOC(=O)c1c(C)n(C)c2ccc(O)c(CN(CC)CC)c12 | -1 | 14 | 70* | 15 | -5 | 60*
CN1CCC(=NOc2ccc([N+](=O)[O-])cc2)CC1 | -1 | 1 | 21 | nt | -8 | -18
Cc1ccc2nsnc2c1NC(=O)COc1ccccc1F | 2 | -6 | -1 | nt | 2 | -10
CCOc1ccc(NC(=O)CSc2nnc(CCNC(=O)c3ccc(OC)cc3)n2C)cc1 | 0 | -26 | 4 | 1 | 10 | -1
Cn1c(N)c(C(=O)COc2ccc(C#N)cc2)c(=O)n(C)c1=O | 0 | -3 | 4 | nt | -1 | 0
C=CCn1c(=N)c(C#N)cc2c(=O)n3ccccc3nc21 | 0 | -25 | -5 | 4 | 0 | -8
NC(=O)/C(=C/c1ccco1)NC(=O)/C=C/c1ccccc1 | 0 | 5 | 22 | 11 | -1 | -17
CC1CCCCN1S(=O)(=O)c1ccc(C(=O)Nc2nnc(-c3ccccc3Cl)o2)cc1 (configuration not stated) | -1 | -34 | 95* | -3 | -16 | 99*
COc1ccc(-c2cc(-c3ccccc3O)[nH]n2)cc1 | 2 | 8 | 17 | 2 | 11 | -11
SMILES | S1P4 agonist | S1P4 antag | NPY-Y1 PAM-ag | NPY Y2 blocker | NPY-Y1 antag | NPY2 pot ag
Cc1ccc(N(CC(=O)N/N=C/c2ccc(OC3CSC3)cc2)S(=O)(=O)c2ccccc2)cc1 | -1 | 4 | -8 | 3 | 6 | -14
COc1cccc(CN2CCC(N(CCc3ccccc3)Cc3ccccc3)CC2)c1OC | -1 | 2 | -30 | 31* | 35* | -1
Cc1nc(N2CCC(C)CC2)c2c(C)c(C(=O)Nc3ccccc3C(F)(F)F)sc2n1 | 0 | 13 | -21 | nt | 5 | -22
CC(CCc1ccccc1)NC(=O)/C=C/c1ccc(Cl)cc1 (configuration not stated) | 0 | 2 | -47 | 21* | 32* | -21
COc1ccc(S(=O)(=O)N2CCOCC2)cc1NC(=O)CN1CCC(Cc2ccccc2)CC1 | -1 | -15 | -23 | 32* | 40* | -34
N#Cc1c(NCCN)nc(-c2ccco2)c2c1CCCC2 | 1 | -5 | -108 | 22* | 44* | -59
COC(=O)CSc1nc(N)c2c3c(sc2n1)C(c1ccccc1)SC(c1ccccc1)C3 (configuration not stated) | 0 | -27 | 81* | 0 | -13 | 56*
COc1ccc(-n2c(SCc3ccc([N+](=O)[O-])cc3)nnc2-c2ccccc2)cc1 | -1 | -7 | -98 | 112* | 99* | -6
c1ccc2c(c1)oc1c(N3CCOCC3)ncnc12 | -1 | -2 | -12 | 3 | 3 | 2
COc1ccc2cc(-c3[nH]ncc3CN3CCCN(c4ccccc4)CC3)ccc2c1 | 0 | -1 | -9 | nt | 4 | -9
CNC(=O)N(O)C1N(c2ccccc2)C(=S)SC1(C)C (configuration not stated) | -1 | 2 | 6 | -2 | 6 | 0
O=C1CCC(/C=C/c2ccccc2)=NN1Cc1ccc(Cl)c(Cl)c1 | -3 | -12 | -34 | 25* | 20* | -10
c1ccc(Cn2c(CNc3nc4ccccc4n3CCN3CCCCC3)nc3ccccc32)cc1 | 3 | -3 | -29 | 27* | 17 | -6
O=C(NCc1ccccc1)c1cccc(NS(=O)(=O)c2cccc3cccnc23)c1 | -1 | -22 | -43 | 3 | 9 | -21
CCCCCCCCCn1c2c(c(=N)c3c1CCC3)CCC2 | 0 | -3 | -132 | 37* | 90* | -36
COc1ccc(C2C(C(=O)Nc3cc(OC)c(OC)c(OC)c3)c3ccccc3C(=O)N2C)cc1 (configuration not stated) | 1 | -11 | 37* | nt | -1 | 31*
CCOc1cc(S(=O)(=O)Nc2ccc(Cl)cn2)ccc1F | 0 | -1 | -37 | 4 | 9 | -5
O=c1[nH]c2ccc(Cl)cc2c(-c2ccccc2)c1SC(=S)N1CCCCC1 | 2 | -15 | -23 | 1 | 2 | -3
